Experimental data: ChEMBL document CHEMBL1122050, “Synthesis of prostanoids with bicyclo[2.2.1]heptane, bicyclo[3.1.1]heptane, and bicyclo[2.2.2]octane ring systems. Activities of 15-hydroxy epimers on human platelets” (J Med Chem, 1982)
The source made the active and inactive calls.

Tests used:
Homo sapiens [1] = species: Homo sapiens; assay: Compound was evaluated for aggregation properties on human platelets at 1.3 uM; Irreversible; type: functional
Outline: (§1)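 Citrated human platelet-rich plasma mixed with Krebs solution and 0.9% NaCl, preincubated 2 min at 37 °C. Aggregation recorded in a Born-type aggregometer. The value is the concentration giving a primary aggregation response of 20 chart-recorder units; irreversible aggregation corresponds to 80–90 units. Each value is the mean of single determinations on PRP from at least three donors.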

Homo sapiens [2] = species: Homo sapiens; assay: Compound was evaluated for aggregation properties on human platelets at 0.72 uM; Irreversible; type: functional; outline: as §1
Homo sapiens [3] = species: Homo sapiens; assay: Compound was evaluated for aggregation properties on human platelets at 0.14 uM; Irreversible; type: functional; outline: as §1
Homo sapiens [4] = species: Homo sapiens; assay: Compound was evaluated for aggregation properties on human platelets at 10/25 uM (Dose ratio defined as the ratio of the concentrations of the agonist producing recorder unit responses in the presence and in the absence of the inhibitor); Inhi bition; type: functional, organism-based
Homo sapiens [5] = species: Homo sapiens; assay: Compound was evaluated for aggregation properties on human platelets at 2.5/4.8 uM (Dose ratio defined as the ratio of the concentrations of the agonist producing recorder unit responses in the presence and in the absence of the inhibitor); In hibition; type: functional, organism-based
Homo sapiens [6] = species: Homo sapiens; assay: Compound was evaluated for aggregation properties on human platelets at 15 uM; Reversible; type: functional; outline: as §1
Homo sapiens [7] = species: Homo sapiens; assay: Compound was evaluated for aggregation properties on human platelets at 0.31 uM; Irreversible; type: functional; outline: as §1
Homo sapiens [8] = species: Homo sapiens; assay: Compound was evaluated for aggregation properties on human platelets at 10/1.4 uM (Dose ratio defined as the ratio of the concentrations of the agonist producing recorder unit responses in the presence and in the absence of the inhibitor); Inhibition; type: functional
Homo sapiens [9] = species: Homo sapiens; assay: Compound was evaluated for aggregation properties on human platelets at 1.7 uM; Irreversible; type: functional; outline: as §1
Homo sapiens [10] = species: Homo sapiens; assay: Compound was evaluated for aggregation properties on human platelets at 10/1.3 uM (Dose ratio defined as the ratio of the concentrations of the agonist producing recorder unit responses in the presence and in the absence of the inhibitor); Inhibition; type: functional
Homo sapiens [11] = species: Homo sapiens; assay: Compound was evaluated for aggregation properties on human platelets at 10 uM (highest concentration tested); No effect; type: functional, organism-based
Homo sapiens [12] = species: Homo sapiens; assay: Compound was evaluated for aggregation properties on human platelets at 0.26 uM; Irreversible; type: functional; outline: as §1
Homo sapiens [13] = species: Homo sapiens; assay: Compound was evaluated for aggregation properties on human platelets at 5 uM; Reversible; type: functional; outline: as §1
Homo sapiens [14] = species: Homo sapiens; assay: Compound was evaluated for aggregation properties on human platelets at 80 uM (highest concentration tested); No effect; type: functional, organism-based
Homo sapiens [15] = species: Homo sapiens; assay: Compound was evaluated for aggregation properties on human platelets at 10/1.5 uM (Dose ratio defined as the ratio of the concentrations of the agonist producing recorder unit responses in the presence and in the absence of the inhibitor); Inhi bition
Homo sapiens [16] = species: Homo sapiens; assay: Compound was evaluated for aggregation properties on human platelets at 0.19 uM; Irreversible; type: functional; outline: as §1
Homo sapiens [17] = species: Homo sapiens; assay: Compound was evaluated for aggregation properties on human platelets at 3.5 uM; Irreversible; type: functional; outline: as §1
Homo sapiens [18] = species: Homo sapiens; assay: Compound was evaluated for aggregation properties on human platelets at 0.23 uM; Irreversible.; type: functional; outline: as §1
Homo sapiens [19] = species: Homo sapiens; assay: Compound was evaluated for aggregation properties on human platelets at 80 uM (highest concentration tested); Shape change only; type: functional, organism-based
Homo sapiens [20] = species: Homo sapiens; assay: Compound was evaluated for aggregation properties on human platelets at 10/2.9 uM (Dose ratio defined as the ratio of the concentrations of the agonist producing recorder unit responses in the presence and in the absence of the inhibitor); Inhibition; type: functional
Homo sapiens [21] = species: Homo sapiens; assay: Compound was evaluated for aggregation properties on human platelets at 6.2 uM; Irreversible; type: functional; outline: as §1
Homo sapiens [22] = species: Homo sapiens; assay: Compound was evaluated for aggregation properties on human platelets at 20 uM (highest concentration tested); Shape change only; type: functional, organism-based
Homo sapiens [23] = species: Homo sapiens; assay: Compound was evaluated for aggregation properties on human platelets at 20 uM (highest concentration tested); No effect; type: functional, organism-based

CCCCC[C@H](O)/C=C/[C@H]1C2CCC(CC2)[C@@H]1C/C=C\CCCC(=O)O
Aggregation response (Homo sapiens [1]): Irreversible

O=C(O)CCC/C=C\C[C@H]1C2CCC(C2)[C@@H]1/C=C/[C@@H](O)COc1ccc(Cl)cc1 (some centres undefined)
Aggregation response (Homo sapiens [2]): Irreversible

O=C(O)CCC/C=C\C[C@H]1C2CCC(C2)[C@@H]1/C=C/[C@@H](O)COc1ccc(F)cc1 (some centres undefined)
Aggregation response (Homo sapiens [3]): Irreversible

CCCCC[C@H](O)/C=C/[C@H]1C2CC([C@@H]1C/C=C\CCCC(=O)O)C2(C)C (some centres undefined)
Aggregation response (Homo sapiens [4]): Inhibition | Aggregation response (Homo sapiens [5]): Inhibition

O=C(O)CCC/C=C\C[C@H]1C2CCC(C2)[C@@H]1/C=C/[C@H](O)COc1ccc(F)cc1 (some centres undefined)
Aggregation response (Homo sapiens [1]): Irreversible

CCCCC[C@H](O)/C=C/[C@H]1C2CCC(C2)[C@@H]1C/C=C\CCCC(=O)O (some centres undefined)
Aggregation response (Homo sapiens [6]): Reversible

CC1(C)C2CC1[C@H](C/C=C\CCCC(=O)O)[C@H]2/C=C/[C@@H](O)COc1ccc(F)cc1 (some centres undefined)
Aggregation response (Homo sapiens [7]): Irreversible

CCCCC[C@@H](O)/C=C/[C@H]1C2CC([C@@H]1C/C=C\CCCC(=O)O)C2(C)C (some centres undefined)
Aggregation response (Homo sapiens [8]): Inhibition

O=C(O)CCC/C=C\C[C@H]1C2C=CC(C2)[C@@H]1/C=C/[C@H](O)COc1ccc(F)cc1 (some centres undefined)
Aggregation response (Homo sapiens [9]): Irreversible

CCCCC[C@@](C)(O)/C=C/[C@H]1C2CCC(C2)[C@@H]1C/C=C\CCCC(=O)O (some centres undefined)
Aggregation response (Homo sapiens [10]): Inhibition

O=C(O)CCC/C=C\C[C@H]1C2C=CC(C2)[C@@H]1/C=C/C(=O)COc1ccc(F)cc1 (some centres undefined)
Aggregation response (Homo sapiens [11]): inactive

CCCCC[C@H](O)/C=C/[C@H]1C2COC(C2)[C@@H]1C/C=C\CCCC(=O)O (some centres undefined)
Aggregation response (Homo sapiens [12]): Irreversible

CC1(C)C2CC1[C@H](C/C=C\CCCC(=O)O)[C@H]2/C=C/[C@H](O)COc1ccc(F)cc1 (some centres undefined)
Aggregation response (Homo sapiens [13]): Reversible

O=C(O)CCC/C=C\C[C@H]1C2C=CC(C2)[C@@H]1/C=C/[C@H](O)CCc1ccc(Cl)cc1 (some centres undefined)
Aggregation response (Homo sapiens [14]): inactive

CCCCC[C@@H](O)/C=C/[C@H]1C2CCC(C2)[C@@H]1C/C=C\CCCC(=O)O (some centres undefined)
Aggregation response (Homo sapiens [15]): Inhibition

O=C(O)CCC/C=C\C[C@H]1C2C=CC(C2)[C@@H]1/C=C/[C@@H](O)COc1ccc(F)cc1 (some centres undefined)
Aggregation response (Homo sapiens [16]): Irreversible

O=C(O)CCC/C=C\C[C@H]1C2CCC(C2)[C@@H]1/C=C/[C@H](O)COc1ccc(Cl)cc1 (some centres undefined)
Aggregation response (Homo sapiens [17]): Irreversible

CCCCC[C@H](O)/C=C/[C@H]1C2CC(CO2)[C@@H]1C/C=C\CCCC(=O)O (some centres undefined)
Aggregation response (Homo sapiens [18]): Irreversible

O=C(O)CCC/C=C\C[C@H]1C2C=CC(C2)[C@@H]1/C=C/[C@@H](O)CCc1ccc(Cl)cc1 (some centres undefined)
Aggregation response (Homo sapiens [19]): Shape change only

CCCCC[C@@H](O)/C=C/[C@H]1C2CCC(CC2)[C@@H]1C/C=C\CCCC(=O)O
Aggregation response (Homo sapiens [20]): Inhibition

CCCCC[C@](C)(O)/C=C/[C@H]1C2CCC(C2)[C@@H]1C/C=C\CCCC(=O)O (some centres undefined)
Aggregation response (Homo sapiens [21]): Irreversible

CCCCC[C@@H](O)/C=C/[C@H]1C2COC(C2)[C@@H]1C/C=C\CCCC(=O)O (some centres undefined)
Aggregation response (Homo sapiens [22]): Shape change only

CCCCCC(=O)/C=C/[C@H]1C2COC(C2)[C@@H]1C/C=C\CCCC(=O)O (some centres undefined)
Aggregation response (Homo sapiens [23]): inactive
